From ChEMBL document CHEMBL1123964, “Potent, long-acting luteinizing hormone-releasing hormone antagonists containing new synthetic amino acids: N,N'-dialkyl-D-homoarginines” (J Med Chem, 1988)
Square brackets hold non-standard residues; d marks the D form. Peptide text beside a SMILES is read from it. dPhe(4-Cl) = N[C@H](Cc1ccc(Cl)cc1)C(=O)O; dPhe(4-F) = N[C@H](Cc1ccc(F)cc1)C(=O)O; d2Nal = N[C@H](Cc1ccc2ccccc2c1)C(=O)O

Key:
[1] = target: T1, Gonadotropin-releasing hormone receptor (Rattus norvegicus) (UniProt P30969); assay: Antiovulatory activity on proestrus was measured by administering as a solution in 50% propylene glycol / 0.9% saline in rat; assay type: functional
T1 sequence (whole entry): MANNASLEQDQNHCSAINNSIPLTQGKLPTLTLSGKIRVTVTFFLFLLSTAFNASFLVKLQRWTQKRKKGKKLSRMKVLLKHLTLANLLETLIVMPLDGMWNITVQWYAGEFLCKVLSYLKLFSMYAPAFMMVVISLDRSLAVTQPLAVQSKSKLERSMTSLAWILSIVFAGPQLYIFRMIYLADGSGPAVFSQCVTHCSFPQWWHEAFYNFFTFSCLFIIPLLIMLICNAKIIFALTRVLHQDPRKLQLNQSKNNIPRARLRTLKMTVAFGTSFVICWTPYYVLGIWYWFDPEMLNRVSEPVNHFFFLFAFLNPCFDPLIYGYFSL

[2] = target: T1, Gonadotropin-releasing hormone receptor (Rattus norvegicus); assay: Antiovulatory activity on diestrus II following administration as a solution in corn oil (24h earlier) in rat.; assay type: functional, organism-based
In short: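 Female rats with at least two normal 4-day cycles before the test cycle were selected. They received the analogue sc in corn oil at noon on diestrus II, 24 h before the proestrus dosing time. On the morning of expected estrus the oviducts were examined under a dissecting microscope, and freshly ovulated eggs were counted. ED50 was taken from percent ovulating versus log-dose, with 10 rats per dose group and usually three or more dose groups.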

[3] = target: T1, Gonadotropin-releasing hormone receptor (Rattus norvegicus); assay: Antiovulatory activity on proestrus following administration of solution in corn oil in rat.; assay type: functional, organism-based
In short: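 Rats with at least two normal 4-day cycles were used. They were injected sc with the analogue in corn oil at noon on proestrus, about 2 h before the preovulatory LH-RH surge. Oviducts were removed on the morning of expected estrus and checked microscopically for fresh eggs, which were counted. ED50 came from percent of females ovulating plotted against log-dose, with 10 animals per dose group.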

CNC(=NCCCC[C@@H](NC(=O)[C@H](Cc1ccc(O)cc1)NC(=O)[C@H](CO)NC(=O)[C@@H](Cc1c[nH]c2ccccc12)NC(=O)[C@@H](Cc1ccc(F)cc1)NC(=O)[C@@H](Cc1ccc2ccccc2c1)NC(C)=O)C(=O)N[C@@H](CC(C)C)C(=O)N[C@@H](CCCN=C(N)N)C(=O)N1CCC[C@H]1C(=O)NCC(N)=O)NC
ED50 (ug injection-1) [1]: 1.7 | ED50 (ug injection-1) [2]: 5 | ED50 (ug injection-1) [3]: 0.8

CC(=O)N1CCC[C@H]1C(=O)N[C@H](Cc1ccc(F)cc1)C(=O)N[C@H](Cc1ccc2ccccc2c1)C(=O)N[C@@H](CO)C(=O)NC(Cc1ccc(O)cc1)C(=O)N[C@@H](Cc1ccc2ccccc2c1)C(=O)N[C@@H](CC(C)C)C(=O)N[C@@H](CCCN=C(N)N)C(=O)N1CCC[C@H]1C(=O)NCC(N)=O (stereo in doubt)
ED50 (ug injection-1) [1]: 2.2 | ED50 (ug injection-1) [2]: 140 | ED50 (ug injection-1) [3]: 3.3

CNC(=NCCCC[C@@H](NC(=O)[C@H](Cc1ccc(O)cc1)NC(=O)[C@H](CO)NC(=O)[C@@H](Cc1c[nH]c2ccccc12)NC(=O)[C@@H](Cc1ccc(Cl)cc1)NC(=O)[C@@H](Cc1ccc(Cl)cc1)NC(C)=O)C(=O)N[C@@H](CC(C)C)C(=O)N[C@@H](CCCN=C(N)N)C(=O)N1CCC[C@H]1C(=O)N[C@H](C)C(N)=O)NC
ED50 (ug injection-1) [1]: 1.6 | ED50 (ug injection-1) [2]: 5.6 | ED50 (ug injection-1) [3]: 1

CC(=O)N[C@H](Cc1ccc(Cl)cc1)C(=O)N[C@H](Cc1ccc(Cl)cc1)C(=O)N[C@H](Cc1c[nH]c2ccccc12)C(=O)N[C@@H](CO)C(=O)N[C@@H](Cc1ccc(O)cc1)C(=O)N[C@H](CCCCN=C(N)N)C(=O)N[C@@H](CC(C)C)C(=O)N[C@@H](CCCN=C(N)N)C(=O)N1CCC[C@H]1C(=O)N[C@H](C)C(N)=O
ED50 (ug injection-1) [1]: 1.3 | ED50 (ug injection-1) [2]: < 8 | ED50 (ug injection-1) [3]: 2

CCNC(=NCCCC[C@@H](NC(=O)[C@H](Cc1ccc(O)cc1)NC(=O)[C@H](CO)NC(=O)[C@@H](Cc1c[nH]c2ccccc12)NC(=O)[C@@H](Cc1ccc(Cl)cc1)NC(=O)[C@@H](Cc1ccc2ccccc2c1)NC(C)=O)C(=O)N[C@@H](CC(C)C)C(=O)N[C@@H](CCCN=C(N)N)C(=O)N1CCC[C@H]1C(=O)NCC(N)=O)NCC
ED50 (ug injection-1) [1]: 2 | ED50 (ug injection-1) [2]: 2.5 | ED50 (ug injection-1) [3]: 1

CCNC(=NCCCC[C@@H](NC(=O)[C@H](Cc1ccc(O)cc1)NC(=O)[C@H](CO)NC(=O)[C@@H](Cc1c[nH]c2ccccc12)NC(=O)[C@@H](Cc1ccc(Cl)cc1)NC(=O)[C@@H](Cc1ccc2ccccc2c1)NC(C)=O)C(=O)N[C@@H](CC(C)C)C(=O)N[C@@H](CCCN=C(N)N)C(=O)N1CCC[C@H]1C(=O)N[C@H](C)C(N)=O)NCC (stereo in doubt)
ED50 (ug injection-1) [1]: 0.7 | ED50 (ug injection-1) [2]: 2.5 | ED50 (ug injection-1) [3]: 0.5

CCCNC(=NCCCC[C@@H](NC(=O)[C@H](Cc1ccc(O)cc1)NC(=O)[C@H](CO)NC(=O)[C@@H](Cc1c[nH]c2ccccc12)NC(=O)[C@@H](Cc1ccc(Cl)cc1)NC(=O)[C@@H](Cc1ccc(Cl)cc1)NC(C)=O)C(=O)N[C@@H](CC(C)C)C(=O)N[C@@H](CCCN=C(N)N)C(=O)N1CCC[C@H]1C(=O)NCC(N)=O)NCCC
ED50 (ug injection-1) [1]: 2.6 | ED50 (ug injection-1) [2]: 16 | ED50 (ug injection-1) [3]: 2.3

CCCNC(=NCCCC[C@@H](NC(=O)[C@H](Cc1ccc(O)cc1)NC(=O)[C@H](CO)NC(=O)[C@@H](Cc1c[nH]c2ccccc12)NC(=O)[C@@H](Cc1ccc(F)cc1)NC(=O)[C@@H](Cc1ccc2ccccc2c1)NC(C)=O)C(=O)N[C@@H](CC(C)C)C(=O)N[C@@H](CCCN=C(N)N)C(=O)N1CCC[C@H]1C(=O)NCC(N)=O)NCCC
ED50 (ug injection-1) [1]: 2.4 | ED50 (ug injection-1) [2]: 12 | ED50 (ug injection-1) [3]: 4.7

CC(=O)N[C@H](Cc1ccc(Cl)cc1)C(=O)N[C@H](Cc1ccc(Cl)cc1)C(=O)N[C@H](Cc1c[nH]c2ccccc12)C(=O)N[C@@H](CO)C(=O)N[C@@H](Cc1ccc(O)cc1)C(=O)N[C@H](CCCN=C(N)N)C(=O)N[C@@H](CC(C)C)C(=O)N[C@@H](CCCN=C(N)N)C(=O)N1CCC[C@H]1C(=O)N[C@H](C)C(N)=O (Ac-[dPhe(4-Cl)][dPhe(4-Cl)][dW]SY[dR]LRP[dA]-NH2)
ED50 (ug injection-1) [1]: 1.7 | ED50 (ug injection-1) [2]: 5 | ED50 (ug injection-1) [3]: 1.2

CC(=O)N[C@H](Cc1ccc2ccccc2c1)C(=O)N[C@H](Cc1ccc(Cl)cc1)C(=O)N[C@H](Cc1cccnc1)C(=O)N[C@@H](CO)C(=O)N[C@@H](Cc1ccc(O)cc1)C(=O)N[C@H](CCCN=C(N)N)C(=O)N[C@@H](CC(C)C)C(=O)N[C@@H](CCCN=C(N)N)C(=O)N1CCC[C@H]1C(=O)N[C@H](C)C(N)=O
ED50 (ug injection-1) [1]: 0.5 | ED50 (ug injection-1) [3]: 0.3

CCNC(=NCCCC[C@@H](NC(=O)[C@H](Cc1ccc(O)cc1)NC(=O)[C@H](CO)NC(=O)[C@@H](Cc1c[nH]c2ccccc12)NC(=O)[C@@H](Cc1ccc(Cl)cc1)NC(=O)[C@@H](Cc1ccc(Cl)cc1)NC(C)=O)C(=O)N[C@@H](CC(C)C)C(=O)N[C@@H](CCCN=C(N)N)C(=O)N1CCC[C@H]1C(=O)NCC(N)=O)NCC
ED50 (ug injection-1) [1]: 2 | ED50 (ug injection-1) [2]: 16 | ED50 (ug injection-1) [3]: 2.4

CC(=O)N[C@H](Cc1ccc2ccccc2c1)C(=O)N[C@H](Cc1ccc(F)cc1)C(=O)N[C@H](Cc1c[nH]c2ccccc12)C(=O)N[C@@H](CO)C(=O)N[C@@H](Cc1ccc(O)cc1)C(=O)N[C@H](CCCN=C(N)N)C(=O)N[C@@H](CC(C)C)C(=O)N[C@@H](CCCN=C(N)N)C(=O)N1CCC[C@H]1C(=O)NCC(N)=O (Ac-[d2Nal][dPhe(4-F)][dW]SY[dR]LRPG-NH2)
ED50 (ug injection-1) [1]: 2.4 | ED50 (ug injection-1) [2]: 9 | ED50 (ug injection-1) [3]: 1.1

CCNC(=NCCCC[C@@H](NC(=O)[C@H](Cc1ccc(O)cc1)NC(=O)[C@H](CO)NC(=O)[C@@H](Cc1c[nH]c2ccccc12)NC(=O)[C@@H](Cc1ccc(F)cc1)NC(=O)[C@@H](Cc1ccc2ccccc2c1)NC(C)=O)C(=O)N[C@@H](CC(C)C)C(=O)N[C@@H](CCCN=C(N)N)C(=O)N1CCC[C@H]1C(=O)NCC(N)=O)NCC
ED50 (ug injection-1) [1]: 1.6 | ED50 (ug injection-1) [2]: 3.5 | ED50 (ug injection-1) [3]: 1.4

CCCNC(=NCCCC[C@@H](NC(=O)[C@H](Cc1ccc(O)cc1)NC(=O)[C@H](CO)NC(=O)[C@@H](Cc1c[nH]c2ccccc12)NC(=O)[C@@H](Cc1ccc(Cl)cc1)NC(=O)[C@@H](Cc1ccc(Cl)cc1)NC(C)=O)C(=O)N[C@@H](CC(C)C)C(=O)N[C@@H](CCCN=C(N)N)C(=O)N1CCC[C@H]1C(=O)N[C@H](C)C(N)=O)NCCC
ED50 (ug injection-1) [1]: 2.6 | ED50 (ug injection-1) [2]: 14 | ED50 (ug injection-1) [3]: 2

CCNC(=NCCCC[C@@H](NC(=O)[C@H](Cc1ccc(O)cc1)NC(=O)[C@H](CO)NC(=O)[C@@H](Cc1ccc2ccccc2c1)NC(=O)[C@@H](Cc1ccc(Cl)cc1)NC(=O)[C@@H](Cc1ccc2ccccc2c1)NC(C)=O)C(=O)N[C@@H](CC(C)C)C(=O)N[C@@H](CCCN=C(N)N)C(=O)N1CCC[C@H]1C(=O)N[C@H](C)C(N)=O)NCC
ED50 (ug injection-1) [3]: 1.7

CCNC(=NCCCC[C@@H](NC(=O)[C@H](Cc1ccc(O)cc1)NC(=O)[C@H](CO)NC(=O)[C@@H](Cc1c[nH]c2ccccc12)NC(=O)[C@@H](Cc1ccc(Cl)cc1)NC(=O)[C@@H](Cc1ccc(Cl)cc1)NC(C)=O)C(=O)N[C@@H](CC(C)C)C(=O)NC(CCCN=C(N)N)C(=O)N1CCC[C@H]1C(=O)N[C@H](C)C(N)=O)NCC (stereo not given in full)
ED50 (ug injection-1) [1]: 1.7 | ED50 (ug injection-1) [2]: 3.3 | ED50 (ug injection-1) [3]: 1.6
